Experimental data taken from ChEMBL document CHEMBL4251575, “Design, synthesis, and biological evaluation of 1,3-diarylisoquinolines as novel topoisomerase I catalytic inhibitors” (Eur J Med Chem, 2018).
Calls of active or inactive are those of the source. The rule behind the calls is not given here.

Legend:
[1] = target: T1, DNA topoisomerase 1 (Homo sapiens) (UniProt P11387); assay: Poison activity at topoisomerase 1 in human T47D cells assessed as induction of induction of DNA damage by measuring tail DNA levels at 5 uM after 24 hrs by SYBR Green staining-based comet assay; assay type: cell-based
T1 sequence (whole entry): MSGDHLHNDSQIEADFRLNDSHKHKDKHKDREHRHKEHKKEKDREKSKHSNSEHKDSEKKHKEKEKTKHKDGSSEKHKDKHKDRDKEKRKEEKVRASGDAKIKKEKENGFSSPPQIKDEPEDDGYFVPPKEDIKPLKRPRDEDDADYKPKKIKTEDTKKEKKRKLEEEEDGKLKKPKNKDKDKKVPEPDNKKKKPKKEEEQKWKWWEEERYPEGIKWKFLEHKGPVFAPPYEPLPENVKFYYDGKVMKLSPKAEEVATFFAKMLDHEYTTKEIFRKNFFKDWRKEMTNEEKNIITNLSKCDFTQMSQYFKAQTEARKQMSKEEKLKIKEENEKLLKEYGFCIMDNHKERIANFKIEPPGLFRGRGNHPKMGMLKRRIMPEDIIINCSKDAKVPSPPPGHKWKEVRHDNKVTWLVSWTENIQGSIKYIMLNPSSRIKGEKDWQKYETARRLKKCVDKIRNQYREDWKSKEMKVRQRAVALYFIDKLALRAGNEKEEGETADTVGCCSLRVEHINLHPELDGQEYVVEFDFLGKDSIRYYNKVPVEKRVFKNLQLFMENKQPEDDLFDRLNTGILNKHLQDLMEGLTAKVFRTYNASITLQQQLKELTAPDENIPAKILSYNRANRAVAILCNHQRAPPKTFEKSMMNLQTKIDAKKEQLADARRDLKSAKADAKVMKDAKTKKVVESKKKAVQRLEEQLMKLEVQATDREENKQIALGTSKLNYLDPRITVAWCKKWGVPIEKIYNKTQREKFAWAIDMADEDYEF
Method in brief: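 T47D cells seeded 1 x 10⁵ per well, treated 24 h, trypsinised, resuspended in ice-cold PBS, embedded in low-melting agarose on slides. Lysed 30 min at 4 °C in the dark, alkaline unwinding (pH > 13) 30 min at r.t., alkaline electrophoresis 20 min at 15 V, SYBR Green staining, fluorescence microscopy; % tail DNA versus untreated control.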

[2] = target: T1, DNA topoisomerase 1 (Homo sapiens); assay: Inhibition of human recombinant DNA topoisomerase 1-mediated DNA relaxation at 20 uM incubated for 30 mins using pBR322 DNA substrate by ethidium bromide dye-based agarose gel electrophoresis relative to control camptothecin
Method in brief: (§1)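 pBR322 (100 ng) with recombinant human topo I (0.4 units) in 10 mM Tris-HCl pH 7.9, 150 mM NaCl, 0.1% BSA, 1 mM spermidine, 5% glycerol, 30 min at 37 °C. Stopped with sarcosyl/glycerol/dye and run on 1% agarose/TAE at 15 V for 7 h. EtBr-stained; supercoiled DNA quantified as % inhibition. Relative values are the ratio to the camptothecin control.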

[3] = target: T1, DNA topoisomerase 1 (Homo sapiens); assay: Inhibition of human recombinant DNA topoisomerase 1-mediated DNA relaxation at 100 uM incubated for 30 mins using pBR322 DNA substrate by ethidium bromide dye-based agarose gel electrophoresis relative to control camptothecin; method in brief: as §1
[4] = target: T1, DNA topoisomerase 1 (Homo sapiens); assay: Inhibition of human recombinant DNA topoisomerase 1-mediated DNA relaxation at 100 uM incubated for 30 mins using pBR322 DNA substrate by ethidium bromide dye-based agarose gel electrophoresis; method in brief: as §1
Sus scrofa [5] = species on record: Sus scrofa; assay: Induction of porcine brain tubulin polymerization at 10 uM after 61 mins by spectroscopic analysis
Method in brief: (§2)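 Porcine brain tubulin at 1.5 mg/mL final in cold PEM buffer (80 mM Na-PIPES pH 6.9, 1 mM MgCl₂, 30% glycerol, 1 mM EGTA) with 1 mM GTP. Compounds were dissolved in DMSO and diluted in PEM. They were pre-warmed 2 min at 37 °C before tubulin was added. DMSO vehicle and paclitaxel controls. A340 was read each minute for 61 min at 37 °C.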

[6] = target: DNA topoisomerase 2-alpha (Homo sapiens) (UniProt P11388); assay: Inhibition of human DNA topoisomerase 2 alpha-mediated DNA relaxation at 100 uM incubated for 30 mins using pBR322 DNA substrate by ethidium bromide dye-based agarose gel electrophoresis relative to control etoposide
DNA topoisomerase 2-alpha (Homo sapiens), sequence (P11388 whole entry): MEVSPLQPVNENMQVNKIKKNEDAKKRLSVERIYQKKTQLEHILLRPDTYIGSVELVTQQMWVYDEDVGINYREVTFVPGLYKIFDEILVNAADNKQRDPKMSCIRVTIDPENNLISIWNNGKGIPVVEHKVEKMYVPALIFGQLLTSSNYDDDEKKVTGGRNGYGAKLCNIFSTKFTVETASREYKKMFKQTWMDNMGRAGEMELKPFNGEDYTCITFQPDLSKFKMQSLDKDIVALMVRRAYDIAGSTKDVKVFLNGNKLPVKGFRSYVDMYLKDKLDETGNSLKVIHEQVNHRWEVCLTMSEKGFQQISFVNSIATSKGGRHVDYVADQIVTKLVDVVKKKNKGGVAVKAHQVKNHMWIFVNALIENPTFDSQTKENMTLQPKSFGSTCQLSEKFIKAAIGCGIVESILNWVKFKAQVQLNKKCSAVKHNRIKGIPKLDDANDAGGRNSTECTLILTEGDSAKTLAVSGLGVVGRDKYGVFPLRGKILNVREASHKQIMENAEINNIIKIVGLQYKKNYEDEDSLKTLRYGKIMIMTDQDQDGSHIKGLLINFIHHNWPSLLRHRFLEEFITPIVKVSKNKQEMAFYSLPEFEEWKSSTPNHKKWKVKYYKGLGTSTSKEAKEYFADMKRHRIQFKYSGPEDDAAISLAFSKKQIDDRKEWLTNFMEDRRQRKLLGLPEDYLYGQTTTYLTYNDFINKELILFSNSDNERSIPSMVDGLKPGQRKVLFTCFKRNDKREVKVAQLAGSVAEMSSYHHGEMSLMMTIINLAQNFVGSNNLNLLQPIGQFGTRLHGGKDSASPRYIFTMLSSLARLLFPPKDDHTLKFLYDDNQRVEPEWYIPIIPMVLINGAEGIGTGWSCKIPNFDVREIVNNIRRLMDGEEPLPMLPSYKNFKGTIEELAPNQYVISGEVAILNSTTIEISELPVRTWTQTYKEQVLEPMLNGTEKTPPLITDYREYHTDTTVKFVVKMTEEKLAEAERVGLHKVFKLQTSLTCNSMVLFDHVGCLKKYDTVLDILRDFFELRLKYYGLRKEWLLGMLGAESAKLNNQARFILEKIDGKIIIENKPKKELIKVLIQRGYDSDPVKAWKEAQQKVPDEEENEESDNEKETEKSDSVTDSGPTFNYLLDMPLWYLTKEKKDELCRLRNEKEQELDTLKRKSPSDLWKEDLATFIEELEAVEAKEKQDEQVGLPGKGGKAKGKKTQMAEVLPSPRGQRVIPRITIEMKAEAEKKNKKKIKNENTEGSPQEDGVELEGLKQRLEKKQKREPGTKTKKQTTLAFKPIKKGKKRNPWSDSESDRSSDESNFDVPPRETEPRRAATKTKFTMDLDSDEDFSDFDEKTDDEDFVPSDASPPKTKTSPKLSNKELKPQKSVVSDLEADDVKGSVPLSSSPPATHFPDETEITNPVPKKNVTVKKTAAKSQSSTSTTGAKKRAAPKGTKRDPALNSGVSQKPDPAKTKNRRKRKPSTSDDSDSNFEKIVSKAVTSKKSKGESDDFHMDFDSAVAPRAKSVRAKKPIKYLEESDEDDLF
Method in brief: (§3)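 Stopped with EDTA and run on 1% agarose/TAE at 25 V for 4 h. EtBr-stained; supercoiled DNA quantified as % inhibition. Relative values are the ratio to the etoposide control.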

[7] = target: T1, DNA topoisomerase 1 (Homo sapiens); assay: Inhibition of human recombinant DNA topoisomerase 1-mediated DNA relaxation at 20 uM incubated for 30 mins using pBR322 DNA substrate by ethidium bromide dye-based agarose gel electrophoresis; method in brief: as §1
HCT-15 = assay: Cytotoxicity against human HCT15 cells after 72 hrs by cell counting kit-8 analysis; assay type: functional, cell-based; conditions: HCT-15, 72 h
Method in brief: (§4)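 Cells seeded at 2×10^5 or 1×10^5 per well, grown overnight in medium with 10% FBS at 37 °C, 5% CO₂, then FBS-starved 4 h. Graded compound concentrations given for 72 h. CCK-8 then added for 4 h and absorbance read at 450 nm. IC50 from a four-parameter logistic fit; mean ± S.D. of three experiments, each in triplicate.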

[8] = target: DNA topoisomerase 2-alpha (Homo sapiens) (UniProt P11388); assay: Inhibition of human DNA topoisomerase 2 alpha-mediated DNA relaxation at 100 uM incubated for 30 mins using pBR322 DNA substrate by ethidium bromide dye-based agarose gel electrophoresis; method in brief: as §3
MCF-10A = assay: Cytotoxicity against human MCF10A cells after 72 hrs by cell counting kit-8 analysis; assay type: cell-based; method in brief: as §4
T47D = assay: Cytotoxicity against human T47D cells after 72 hrs by cell counting kit-8 analysis; assay type: functional, cell-based; method in brief: as §4
Sus scrofa [9] = species on record: Sus scrofa; assay: Inhibition of porcine brain tubulin polymerization at 10 uM after 61 mins by spectroscopic analysis; method in brief: as §2
[10] = target: DNA topoisomerase 2-alpha (Homo sapiens) (UniProt P11388); assay: Inhibition of human DNA topoisomerase 2 alpha-mediated DNA relaxation at 20 uM incubated for 30 mins using pBR322 DNA substrate by ethidium bromide dye-based agarose gel electrophoresis relative to control etoposide; method in brief: as §3
[11] = target: DNA topoisomerase 2-alpha (Homo sapiens) (UniProt P11388); assay: Inhibition of human DNA topoisomerase 2 alpha-mediated DNA relaxation at 20 uM incubated for 30 mins using pBR322 DNA substrate by ethidium bromide dye-based agarose gel electrophoresis; method in brief: as §3
[12] = target: T1, DNA topoisomerase 1 (Homo sapiens); assay: Poison activity at human topoisomerase 1 assessed as induction of relaxation of pHOT1 DNA substrate at 100 to 1000 uM incubated for 30 mins by ethidium bromide dye-based agarose gel electrophoresis analysis
Method in brief: (§5)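 pHOT1 (100 ng) relaxed first with topo I (3 units) in 10 mM Tris-HCl pH 7.5, 1 mM EDTA, 30 min at 37 °C. Compound then added for a further 30 min at 37 °C; amsacrine positive control at 100–1000 μM. Stopped with 1% SDS and run on 1% agarose at 15 V/cm for 12–15 h. EtBr-stained and imaged.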

Sus scrofa [13] = species on record: Sus scrofa; assay: Inhibition of porcine brain tubulin polymerization at 15 uM after 61 mins by spectroscopic analysis; method in brief: as §2
[14] = target: T1, DNA topoisomerase 1 (Homo sapiens); assay: Poison activity at topoisomerase 1 (unknown origin) assessed as […] in enzyme mediated DNA cleavage complex formation by measuring increase in nicked DNA level at 500 uM using supercoiled pBR322 plasmid DNA as substrate after 20 mins by ethidium bromine dye-based agarose gel electrophoresis analysis
Method in brief: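 Supercoiled pBR322 (100 ng) pre-reacted 10 min with topo I (3 units), then compound added for 20 min at 37 °C. Stopped with 0.5% sarcosyl and digested with proteinase K at 45 °C for 30 min, then heated 2 min at 70 °C. Run on 1.5% agarose/TAE containing 0.5 μg/mL EtBr; nicked DNA versus DMSO control, CPT as poison control.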

[15] = target: T1, DNA topoisomerase 1 (Homo sapiens); assay: Poison activity at human topoisomerase 1 assessed as induction of relaxation of pHOT1 DNA substrate at 1000 uM incubated for 30 mins by ethidium bromide dye-based agarose gel electrophoresis analysis; method in brief: as §5
[16] = target: T1, DNA topoisomerase 1 (Homo sapiens); assay: Inhibition of DNA topoisomerase-1 in human T47D cells assessed as decrease in free topoisomerase-1 levels incubated for 2 hrs by band depletion assay; assay type: cell-based
Method in brief: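 T47D cells seeded at 2×10^5 in 60-mm plates. On day 2 they were treated 2 h at 37 °C, harvested by trypsin and held in PBS containing the same compound concentration. Lysis in 62.5 mM Tris-HCl pH 6.8, 1 mM EDTA, 2% SDS with sonication, then centrifuged. 50 µg protein run on 8% SDS-PAGE; Western blot for free topo I with ECL detection.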

[17] = target: T1, DNA topoisomerase 1 (Homo sapiens); assay: Poison activity at topoisomerase 1 in human T47D cells assessed as induction of induction of DNA damage by measuring tail DNA levels at 10 uM after 24 hrs by SYBR Green staining-based comet assay; assay type: cell-based
Method in brief: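 T47D cells seeded at 1×10^5 per well and treated 24 h, then trypsinized and suspended in ice-cold PBS. Embedded in low-melting agarose, lysed 30 min at 4 °C and alkaline-unwound (pH > 13) 30 min at r.t. Alkaline electrophoresis 20 min at 15 V, then SYBR Green stain and fluorescence microscopy. Read-out is % tail DNA versus untreated and CPT controls.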

[18] = target: T1, DNA topoisomerase 1 (Homo sapiens); assay: Inhibition of free DNA topoisomerase-1 in human T47D cells at 50 uM assessed as suppression of camptothecin-induced decrease in free topoisomerase-1 levels pre-treated before camptothecin addition and measured after 2 hrs by band depletion assay; assay type: cell-based
DNA = assay: Binding affinity to […] (unknown origin) at 100 uM preincubated for 30 mins in presence of Hoechst 33342 followed by compound addition measured after 30 mins by fluorescence assay; assay type: nucleic-acid assay
Method in brief: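 ctDNA (30 µM final) pre-mixed with Hoechst 33342 (1 µg/mL final) in 10 mM Tris (pH 7.2), 30 min at r.t. with shaking. Compound then added (0–100 μM series; DMSO 1% in all wells, DMSO-only control) and incubated 30 min at r.t. Fluorescence read at 361 nm excitation, emission spectrum 400–600 nm.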

SMILES | Ratio [2] | Ratio [3] | inhibition [4] [%] | Tubulin polymerization induction (Sus scrofa [5]) | Ratio [6] | inhibition [7] [%] | IC50 (HCT-15) [nM] | inhibition [8] [%] | IC50 (MCF-10A) [nM] | IC50 (T47D) [nM] | inhibition (Sus scrofa [9]) | other results
CC[C@@]1(O)C(=O)OCc2c1cc1n(c2=O)Cc2cc3ccccc3nc2-1 |  |  |  |  |  |  |  |  |  |  |  | Activity [1]: 25%
COc1ccc(-c2cc3cc(C)ccc3c(-c3cccc(O)c3)n2)c(C)c1 | 2.46 | 1.13 | 73.4 | inactive | 0.2 | 70.4 | 1750 | 12.3 | 5050 | 560 | Active | 
COc1cc(OC)cc(-c2cc3ccccc3c(-c3cccc(O)c3)n2)c1 |  | 0 | 0 | inactive | 0.59 |  | 840 | 37.3 | 6770 | 760 | inactive | Ratio [10]: 0.9; inhibition [11]: 30.9%
COc1cc(NS(C)(=O)=O)ccc1Nc1c2ccccc2nc2ccccc12 |  |  |  |  |  |  |  |  |  |  |  | Activity [12]: Active
COc1cc(OC)cc(-c2cc3ccccc3c(-c3ccc(O)cc3)n2)c1 |  | 0 | 0 | inactive | 0.82 |  | 2780 | 51.2 | 7280 | 780 | inactive | Ratio [10]: 1.17; inhibition [11]: 40%
CC(=O)O[C@H]1C(=O)[C@@]2(C)[C@H]([C@H](OC(=O)c3ccccc3)[C@]3(O)C[C@H](OC(=O)[C@H](O)[C@@H](NC(=O)c4ccccc4)c4ccccc4)C(C)=C1C3(C)C)[C@]1(OC(C)=O)CO[C@@H]1C[C@@H]2O |  |  |  |  |  |  |  |  |  |  |  | Activity (Sus scrofa [5]): Active
COc1ccc(/C=C\c2cc(OC)c(OC)c(OC)c2)cc1O |  |  |  |  |  |  |  |  |  |  | 100% | 
COc1cc(OC)cc(-c2cc3ccc(N(C)C)cc3c(-c3cccc(N)c3)n2)c1 | 2.5 | 1.12 | 73.1 | inactive | 0.04 | 71.5 | 2530 | 2.5 | 42000 | 3590 | inactive | 
COc1ccc(-c2cc3cc(C)ccc3c(-c3cccc(N)c3)n2)c(C)c1 | 2.53 | 1.22 | 79.7 | inactive | 0.06 | 72.4 | 2770 | 4.1 | 5740 | 740 |  | inhibition (Sus scrofa [13]): Active; Activity [14]: inactive; Activity [15]: inactive; inhibition [16]: inactive; Activity [17]: 9.43%; Activity [1]: 5.82%; inhibition [18]: Active; Activity (DNA): inactive
